Source: ChEMBL document CHEMBL1955779, “Favourable involvement of α2A-adrenoreceptor antagonism in the I₂-imidazoline binding sites-mediated morphine analgesia enhancement” (Bioorg Med Chem, 2012)
The source made the active and inactive calls. No cut-off for these calls is given here.

Experiments:
[1] = target: T1, Alpha-2C adrenergic receptor (Homo sapiens, UniProt P18825); assay: Displacement of [3H]RX821002 from human Alpha-2C adrenergic receptor expressed in CHO cells after 30 mins by scintillation counting; format: cell-based
T1 sequence (P18825 whole entry): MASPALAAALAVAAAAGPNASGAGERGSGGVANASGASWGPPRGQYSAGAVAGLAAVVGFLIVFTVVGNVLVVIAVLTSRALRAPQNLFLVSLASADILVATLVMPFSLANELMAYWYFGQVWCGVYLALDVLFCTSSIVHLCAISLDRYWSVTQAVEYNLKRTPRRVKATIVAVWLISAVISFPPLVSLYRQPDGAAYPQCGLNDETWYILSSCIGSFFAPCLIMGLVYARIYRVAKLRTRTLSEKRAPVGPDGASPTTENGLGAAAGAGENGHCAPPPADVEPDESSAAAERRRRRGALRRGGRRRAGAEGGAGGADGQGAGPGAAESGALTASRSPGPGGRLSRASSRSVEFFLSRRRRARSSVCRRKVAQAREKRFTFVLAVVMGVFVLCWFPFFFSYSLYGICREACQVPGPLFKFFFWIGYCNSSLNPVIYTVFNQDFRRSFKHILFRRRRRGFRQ

[2] = target: T2, Alpha-2B adrenergic receptor (Homo sapiens) (UniProt P18089); assay: Antagonist activity at human alpha2B adrenergic receptor expressed in CHO cells assessed as inhibition of clonidine-induced extracellular acidification after 30 mins by cytosensor microphysiometry; format: functional, cell-based
T2 sequence (whole entry): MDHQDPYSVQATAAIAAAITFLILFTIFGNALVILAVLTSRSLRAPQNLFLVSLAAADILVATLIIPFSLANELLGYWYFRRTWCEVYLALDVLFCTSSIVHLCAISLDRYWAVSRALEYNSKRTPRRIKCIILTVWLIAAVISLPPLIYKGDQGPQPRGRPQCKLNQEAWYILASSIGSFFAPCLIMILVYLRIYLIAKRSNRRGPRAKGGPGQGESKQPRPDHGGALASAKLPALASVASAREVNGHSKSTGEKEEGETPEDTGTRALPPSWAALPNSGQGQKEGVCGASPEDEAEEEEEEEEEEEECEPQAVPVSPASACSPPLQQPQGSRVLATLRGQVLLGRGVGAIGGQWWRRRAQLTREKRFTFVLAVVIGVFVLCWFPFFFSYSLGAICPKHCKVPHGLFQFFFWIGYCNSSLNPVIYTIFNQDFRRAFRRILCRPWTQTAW
Procedure, shortened: (§1)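 pKb from cytosensor microphysiometry on CHO cells each expressing one human α2 subtype (α2A, α2B or α2C). Antagonist shift of the clonidine agonist concentration-effect curve was measured. Means ± SEM of three to six separate experiments.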

[3] = target: T3, Alpha-2B adrenergic receptor (Homo sapiens, UniProt P18089); assay: Displacement of [3H]RX821002 from human alpha2B adrenergic receptor expressed in CHO cells after 30 mins by scintillation counting; format: cell-based
T3 sequence (P18089 whole entry): T2 sequence (whole entry)

[4] = target: T4, Alpha-2A adrenergic receptor (Homo sapiens, UniProt P08913); assay: Displacement of [3H]RX821002 from human alpha2A adrenergic receptor expressed in CHO cells after 30 mins by scintillation counting; format: cell-based
T4 sequence (P08913 whole entry): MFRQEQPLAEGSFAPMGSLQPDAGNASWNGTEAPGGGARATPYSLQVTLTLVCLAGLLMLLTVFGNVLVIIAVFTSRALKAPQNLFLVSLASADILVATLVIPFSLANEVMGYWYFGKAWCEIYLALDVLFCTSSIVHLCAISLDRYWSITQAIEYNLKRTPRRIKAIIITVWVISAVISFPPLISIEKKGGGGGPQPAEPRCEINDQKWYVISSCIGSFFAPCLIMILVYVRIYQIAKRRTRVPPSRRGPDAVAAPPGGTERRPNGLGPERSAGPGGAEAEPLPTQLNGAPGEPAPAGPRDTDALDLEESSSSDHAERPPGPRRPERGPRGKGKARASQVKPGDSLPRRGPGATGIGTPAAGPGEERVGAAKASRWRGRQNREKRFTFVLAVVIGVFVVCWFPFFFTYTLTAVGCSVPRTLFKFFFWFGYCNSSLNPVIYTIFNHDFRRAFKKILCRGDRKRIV

[5] = target: T5, Alpha-2A adrenergic receptor (Homo sapiens) (UniProt P08913); assay: Antagonist activity at human alpha2A adrenergic receptor expressed in CHO cells assessed as inhibition of clonidine-induced extracellular acidification after 30 mins by cytosensor microphysiometry; format: functional, cell-based; procedure, shortened: as §1
T5 sequence (whole entry): T4 sequence (P08913 whole entry)

[6] = target: T6, Alpha-2C adrenergic receptor (Homo sapiens) (UniProt P18825); assay: Antagonist activity at human Alpha-2C adrenergic receptor expressed in CHO cells assessed as inhibition of clonidine-induced extracellular acidification after 30 mins by cytosensor microphysiometry; format: functional, cell-based; procedure, shortened: as §1
T6 sequence (whole entry): T1 sequence (P18825 whole entry)

[7] = Displacement of [3H]2-BFI from Sprague-Dawley rat I2 imidazoline binding site by liquid scintillation counting
Mus musculus [8] = assay: Potentiation of morphine-induced analgesic activity in CD1 mouse assessed as latency in radiant heat-induced tail flick at 1.250 mg/kg, ip administered 15 mins prior to morphine measured up to 120 mins; format: functional, organism-based; set-up: dose 1.25 mg/kg
Procedure, shortened: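 Male CD-1 mice (25–35 g) were given ip pretreatment in distilled-water vehicle 15 min before morphine 5.0 mg/kg sc or saline. Radiant-heat IR tail-flick was applied to the lower third of the tail. Basal latency (2–3 s) was the mean of two trials 30 min apart. Readings at 30, 60, 90, 120 and 240 min post-morphine were expressed as %MPE. Means ± SEM, 8–10 mice.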

[9] = Binding affinity to I2 imidazoline binding site
[10] = Selectivity ratio of I2 imidazoline binding site to alpha2 adrenergic receptor
Mus musculus [11] = assay: Potentiation of morphine-induced analgesic activity in ip dosed CD1 mouse assessed as latency in radiant heat-induced tail flick administered 15 mins prior to morphine in the presence of 2 mg/kg, ip of idazoxan; format: functional; settings: route intraperitoneal
Procedure, shortened: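 CD-1 mice, radiant heat tail-flick. […] Test agent given 15 min before morphine 5.0 mg/kg sc. Latency read after morphine.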

Mus musculus [12] = assay: Antinociceptive activity in CD1 mouse assessed as latency in radiant heat-induced tail flick at 1 mg/kg, ip from 30 to 240 mins; format: functional, organism-based; set-up: dose 1 mg/kg
Procedure, shortened: (§2)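 Male CD-1 mice, 25–35 g. Radiant heat tail-flick: I.R. source aimed at lower third of tail; basal latency (2-3 s) is the mean of two trials 30 min apart. Test agent 1 or 2 mg/kg ip, or distilled water vehicle, given 15 min before morphine 5.0 mg/kg sc or saline. Readings at 30, 60, 90, 120 and 240 min after morphine, as %MPE; 8–10 mice, means ± SEM.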

Mus musculus [13] = assay: Potentiation of morphine-induced analgesic activity in CD1 mouse assessed as latency in radiant heat-induced tail flick at 1 mg/kg, ip administered 15 mins prior to morphine measured up to 120 mins; format: functional, organism-based; set-up: dose 1 mg/kg; procedure, shortened: as §2
Mus musculus [14] = assay: Potentiation of morphine-induced analgesic activity in CD1 mouse assessed as latency in radiant heat-induced tail flick at 2 mg/kg, ip administered 15 mins prior to morphine measured up to 120 mins; format: functional, organism-based; set-up: dose 2 mg/kg; procedure, shortened: as §2
[15] = target: T7, 5-hydroxytryptamine receptor 1A (Homo sapiens, UniProt P08908); assay: Binding affinity to 5HT1A receptor
T7 sequence (P08908 whole entry): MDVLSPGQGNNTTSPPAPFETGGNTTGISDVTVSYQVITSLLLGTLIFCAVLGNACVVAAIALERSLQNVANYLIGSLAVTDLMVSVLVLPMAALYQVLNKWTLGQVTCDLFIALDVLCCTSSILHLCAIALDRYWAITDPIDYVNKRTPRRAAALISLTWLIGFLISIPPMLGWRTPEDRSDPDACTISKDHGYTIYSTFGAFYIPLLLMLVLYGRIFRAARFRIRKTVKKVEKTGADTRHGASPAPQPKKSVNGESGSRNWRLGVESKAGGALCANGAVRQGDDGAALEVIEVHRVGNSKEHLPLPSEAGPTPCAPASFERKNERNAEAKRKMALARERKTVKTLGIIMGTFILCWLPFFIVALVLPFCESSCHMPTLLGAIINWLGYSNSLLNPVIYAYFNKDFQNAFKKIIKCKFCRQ

[16] = target: T8, Alpha-1A adrenergic receptor (Homo sapiens, UniProt P35348); assay: Binding affinity to alpha1A adrenergic receptor
T8 sequence (P35348 whole entry): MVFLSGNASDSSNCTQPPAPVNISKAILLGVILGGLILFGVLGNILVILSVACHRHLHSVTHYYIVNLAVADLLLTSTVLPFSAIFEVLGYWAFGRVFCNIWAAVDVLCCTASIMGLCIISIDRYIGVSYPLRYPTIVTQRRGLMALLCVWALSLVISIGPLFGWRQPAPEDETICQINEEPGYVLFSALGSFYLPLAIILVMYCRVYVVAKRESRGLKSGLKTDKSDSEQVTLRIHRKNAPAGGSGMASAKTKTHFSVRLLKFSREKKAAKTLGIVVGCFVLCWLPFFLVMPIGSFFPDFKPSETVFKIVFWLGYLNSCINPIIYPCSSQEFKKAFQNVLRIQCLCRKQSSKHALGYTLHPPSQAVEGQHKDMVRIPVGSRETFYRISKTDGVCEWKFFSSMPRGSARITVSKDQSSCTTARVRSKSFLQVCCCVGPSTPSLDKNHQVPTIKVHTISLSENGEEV

Mus musculus [17] = assay: Antinociceptive activity in CD1 mouse assessed as latency in radiant heat-induced tail flick at 2 mg/kg, ip from 30 to 240 mins; format: functional, organism-based; set-up: dose 2 mg/kg; procedure, shortened: as §2
Mus musculus [18] = assay: Analgesic activity in CD1 mouse assessed as latency in radiant heat-induced tail flick at 5 mg/kg, sc after 30 mins; format: functional, organism-based; set-up: dose 5 mg/kg; procedure, shortened: as §2

Row | Compound | Ki [1] [µM] | pKb [2] | Ki [3] [µM] | Ki [4] [µM] | pKb [5] | pKb [6] | further results
1 | c1ccc(C2(c3ccccc3)COCC(C3=NCCN3)O2)cc1 (configuration not stated) | 6.17 | < 5 | 4.47 | 3.8 | 5.37 | < 5 | –
2 | c1ccc([C@@H]2COC[C@@H](C3=NCCN3)O2)cc1 (relative stereo) | > 10 | < 5 | > 10 | 6.31 | < 5 | < 5 | –
3 | c1ccc([C@H]2COC[C@@H](C3=NCCN3)O2)cc1 (relative stereo) | > 10 | 5.18 | > 10 | 5.37 | < 5 | < 5 | –
4 | c1ccc([C@@H]2CO[C@H](C3=NCCN3)CO2)cc1 (relative stereo) | > 10 | 5.5 | > 10 | > 10 | < 5 | < 5 | –
5 | c1ccc([C@H]2CO[C@H](C3=NCCN3)CO2)cc1 | > 10 | < 5 | > 10 | 7.94 | < 5 | < 5 | pKi [7]: 5.48
6 | c1ccc(C2(c3ccccc3)COC(C3=NCCN3)CO2)cc1 (configuration not stated) | 7.41 | < 5 | 2.82 | > 10 | < 5 | < 5 | –
7 | COC(=O)[C@@H]1[C@H]2C[C@H]3c4[nH]c5ccccc5c4CCN3C[C@@H]2CC[C@@H]1O | – | – | – | – | – | – | Activity (Mus musculus [8]): inactive
8 | c1ccc(CCC2=NCCN2)cc1 [PHENYZOLINE] | – | – | – | – | – | – | pKi [9]: 8.6; Selectivity ratio [10]: 794
9 | c1ccc([C@@H]2CO[C@@H](C3=NCCN3)CO2)cc1 | > 10 | < 5 | > 10 | 0.398 | 6.4 | < 5 | pKi [7]: 6.52
10 | c1ccc(C2COC(C3=NCCN3)CO2)cc1 (racemic) | > 10 | < 5 | > 10 | 0.501 | 6.4 | < 5 | Activity (Mus musculus [11]): -24%; pKi [7]: 6.35; Activity (Mus musculus [12]): inactive; Activity (Mus musculus [13]): Active; Activity (Mus musculus [14]): Active; Ki [15]: > 10 µM; Ki [16]: > 10 µM; Activity (Mus musculus [17]): inactive
11 | c1ccc2c(c1)OCC(C1=NCCN1)O2 (configuration not stated) [IDAZOXAN] | – | 7.16 | – | – | 7.73 | 7.92 | pKi [9]: 8.37; Activity (Mus musculus [14]): inactive
12 | CN1CC[C@]23c4c5ccc(O)c4O[C@H]2[C@@H](O)C=C[C@H]3[C@H]1C5 | – | – | – | – | – | – | Activity (Mus musculus [18]): Active
